Reference: ChEMBL document CHEMBL1128366, “Hypoxia-selective agents derived from quinoxaline 1,4-di-N-oxides” (J Med Chem, 1995)

Assays:
V79 = test: The compound was tested for potency by measuring the concentration (umolar) that gives 1% clonogenic cell survival in hypoxia; assay type: functional, Cricetulus griseus
In short: (§1)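 V-79 Chinese hamster lung fibroblasts in stirred suspension (2 × 10⁴ cells/mL, EMEM + 10% FBS, 10 mM HEPES), gassed for air or hypoxia; drug in DMSO added 30 min after gassing began, two flasks per dose, 2 h exposure. Cells cloned 7 days at 37 °C, crystal violet stain, colonies >64 cells counted; survival = PE treated/PE control. Dose-response curves from ≥3 experiments.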

[1] = Hypoxia cytotoxicity ratio (dose in air / hypoxia giving 99% of cell killing); in short: as §1

Structure (SMILES): N#Cc1c(N)[n+]([O-])c2cc(F)c(F)cc2[n+]1[O-]
- Potency (V79): 1 µM
- Selectivity [1]: < 10

Structure (SMILES): N#Cc1c(N)[n+]([O-])c2cc(C(F)(F)F)ccc2[n+]1[O-]
- Potency (V79): 7 µM
- Selectivity [1]: 75

Structure (SMILES): Nc1n[n+]([O-])c2ccccc2[n+]1[O-] [TIRAPAZAMINE]
- Potency (V79): 30 µM
- Selectivity [1]: 75

Structure (SMILES): N#Cc1ccc2c(c1)[n+]([O-])c(N)c(C#N)[n+]2[O-]
- Potency (V79): 11 µM
- Selectivity [1]: 50

Structure (SMILES): N#Cc1c(N)[n+]([O-])c2cc(Cl)c(Cl)cc2[n+]1[O-]
- Potency (V79): 1 µM
- Selectivity [1]: 80

Structure (SMILES): N#Cc1c(N)[n+]([O-])c2cc(-c3ccc([N+](=O)[O-])cc3)ccc2[n+]1[O-]
- Potency (V79): 4 µM
- Selectivity [1]: 15

Structure (SMILES): COc1cc2c(cc1Cl)[n+]([O-])c(C#N)c(N)[n+]2[O-]
- Potency (V79): 10 µM
- Selectivity [1]: < 10

Structure (SMILES): N#Cc1c(N)[n+]([O-])c2cc(Cl)c(F)cc2[n+]1[O-]
- Potency (V79): 2 µM
- Selectivity [1]: 10

Structure (SMILES): N#Cc1c(N)[n+]([O-])c2cc(Cl)ccc2[n+]1[O-]
- Potency (V79): 9 µM
- Selectivity [1]: 150

Structure (SMILES): N#Cc1c(N)[n+]([O-])c2cc(F)ccc2[n+]1[O-]
- Potency (V79): 15 µM
- Selectivity [1]: 100

Structure (SMILES): N#Cc1c(N)[n+]([O-])c2ccccc2[n+]1[O-]
- Potency (V79): 30 µM
- Selectivity [1]: 80

Structure (SMILES): COc1ccc2c(c1)[n+]([O-])c(N)c(C#N)[n+]2[O-]
- Potency (V79): 30 µM
- Selectivity [1]: > 10
